Experimental data reported in article PMC11447854 (ACS Omega, 2024).
pIC50: −log10 of the molar value.

Columns and labels:
[1] = system: HeLa cells; test: cells; format: cell-based, human; settings: for IC50: Homo sapiens, HeLa, 24 h, read-out: cell-based IC50 (HeLa, μM); for F, activity fold compared to hit compounds, F = IC50(Hit)/IC50(Lead): from HeLa IC50, hit = 6a, 7a or 8a of the same series; for activity improvement compared to gefitinib (fold): HeLa cells, IC50 versus commercial drug gefitinib
[2] = biological target: T1, rhCOX-2 (Homo sapiens, UniProt P35354); test: COX-2 enzyme-based activity test; format: biochemical
T1 sequence (P35354 18-604): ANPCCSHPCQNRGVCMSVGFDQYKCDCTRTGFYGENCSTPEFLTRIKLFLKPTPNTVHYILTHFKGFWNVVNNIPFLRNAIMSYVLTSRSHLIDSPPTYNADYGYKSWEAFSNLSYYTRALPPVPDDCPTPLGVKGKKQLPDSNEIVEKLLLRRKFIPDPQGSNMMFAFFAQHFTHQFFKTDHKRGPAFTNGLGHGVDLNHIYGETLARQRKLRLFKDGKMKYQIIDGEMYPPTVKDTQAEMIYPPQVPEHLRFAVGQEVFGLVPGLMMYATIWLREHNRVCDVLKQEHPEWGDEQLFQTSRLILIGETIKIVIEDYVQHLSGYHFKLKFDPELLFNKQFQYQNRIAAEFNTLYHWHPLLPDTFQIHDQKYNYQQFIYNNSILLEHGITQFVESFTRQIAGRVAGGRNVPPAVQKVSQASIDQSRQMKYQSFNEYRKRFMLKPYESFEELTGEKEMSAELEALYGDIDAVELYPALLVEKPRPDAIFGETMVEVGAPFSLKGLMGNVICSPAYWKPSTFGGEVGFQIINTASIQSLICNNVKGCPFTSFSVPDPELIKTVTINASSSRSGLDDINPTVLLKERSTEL

[3] = system: HEK293 cells; test: CCK8 proliferation inhibition assay, HEK293 normal cells; format: cell-based, human; settings: for IC50: Homo sapiens, HEK293, read-out: cell-based IC50 (HEK293, μM); for SI = IC50(HEK293)/IC50(HeLa): fold selectivity for cancer cells (HeLa) over normal cells (HEK293)
Procedure, shortened: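 HEK293 and HeLa cells were seeded at 5000 cells/well and grown 24 h at 37 °C, 5% CO2. They were then exposed 24 h to test compound at 1.0–10.0 mg/L in serum-free medium, alongside untreated, DMSO-solvent and gefitinib controls. After a PBS wash and 3 h with CCK8, […]. IC50 came from inhibition relative to control. SI = IC50(HEK293)/IC50(HeLa).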

| Compound | IC50 [1] | F, activity fold compared to hit compounds, F = IC50(Hit)/IC50(Lead) [1] | pIC50 [2] | IC50 [3] | SI = IC50(HEK293)/IC50(HeLa) [3] | activity improvement compared to gefitinib (fold) [1] |
| --- | --- | --- | --- | --- | --- | --- |
| C/C(=N\NC(=O)C(C)c1ccc(CC(C)C)cc1)c1cc2ccccc2oc1=O (centres unmarked) [6a, (E)-2-(4-Isobutylphenyl)-N′-(1-(2-oxo-2H-chromen-3-yl)ethylidene)propanehydrazide] | 4.64 µM | 1.00 | – | – | – | – |
| C/C(=N\NC(=O)C(C)c1ccc(CC(C)C)cc1)c1cc2cc(F)ccc2oc1=O (centres unmarked) [6b, (E)-N′-(1-(6-Fluoro-2-oxo-2H-chromen-3-yl)ethylidene)-2-(4-isobutylphenyl)propanehydrazide] | 2.59 µM | 1.78 | – | – | – | – |
| C/C(=N\NC(=O)C(C)c1ccc(CC(C)C)cc1)c1cc2cc(Br)cc(Br)c2oc1=O (centres unmarked) [6c, (E)-N′-(1-(6,8-Dibromo-2-oxo-2H-chromen-3-yl)ethylidene)-2-(4-isobutylphenyl)propanehydrazide] | 0.606 µM | 7.61 | 5.57 | 32.2 µM | 53.18 | approximately 10 fold |
| C/C(=N\NC(=O)C(C)c1ccc(CC(C)C)cc1)c1cc2ccc(O)cc2oc1=O (centres unmarked) [6d, (E)-N′-(1-(7-Hydroxy-2-oxo-2H-chromen-3-yl)ethylidene)-2-(4-isobutylphenyl)propanehydrazide] | 6.65 µM | 0.69 | 5.98 | – | – | – |
| C/C(=N\NC(=O)C(C)c1ccc(CC(C)C)cc1)c1cc2cc(C)ccc2oc1=O (centres unmarked) [6e, (E)-2-(4-Isobutylphenyl)-N′-(1-(6-methyl-2-oxo-2H-chromen-3-yl)ethylidene)propanehydrazide] | 2.19 µM | 2.11 | – | – | – | – |
| C/C(=N\NC(=O)C(C)c1ccc(CC(C)C)cc1)c1cc2cc(Cl)cc(Cl)c2oc1=O (centres unmarked) [6f, (E)-N′-(1-(6,8-Dichloro-2-oxo-2H-chromen-3-yl)ethylidene)-2-(4-isobutylphenyl)propanehydrazide] | 4.34 µM | 1.06 | 5.82 | – | – | – |
| C/C(=N\NC(=O)C(C)c1ccc(CC(C)C)cc1)c1cc2cc(Cl)ccc2oc1=O (centres unmarked) [6g, (E)-N′-(1-(6-Chloro-2-oxo-2H-chromen-3-yl)ethylidene)-2-(4-isobutylphenyl)propanehydrazide] | 2.56 µM | 1.80 | – | – | – | – |
| CC(C)Cc1ccc(C(C)C(=O)NNC(=O)c2cc3ccccc3oc2=O)cc1 (centres unmarked) [7a, N′-(2-(4-Isobutylphenyl)propanoyl)-2-oxo-2H-chromene-3-carbohydrazide] | 4.61 µM | 1.00 | 5.55 | – | – | – |
| Cc1ccc2oc(=O)c(C(=O)NNC(=O)C(C)c3ccc(CC(C)C)cc3)cc2c1 (centres unmarked) [7b, N′-(2-(4-Isobutylphenyl)propanoyl)-6-methyl-2-oxo-2H-chromene-3-carbohydrazide] | 42.7 µM | 0.11 | – | – | – | – |
| CC(C)Cc1ccc(C(C)C(=O)NNC(=O)c2cc3ccc(O)cc3oc2=O)cc1 (centres unmarked) [7c, 7-Hydroxy-N′-(2-(4-isobutylphenyl)propanoyl)-2-oxo-2H-chromene-3-carbohydrazide] | 8.92 µM | 0.52 | – | – | – | – |
| CC(C)Cc1ccc(C(C)C(=O)NNC(=O)c2cc3cc(Cl)ccc3oc2=O)cc1 (centres unmarked) [7d, 6-Chloro-N′-(2-(4-isobutylphenyl)propanoyl)-2-oxo-2H-chromene-3-carbohydrazide] | 137 µM | 0.03 | – | – | – | – |
| CC(C)Cc1ccc(C(C)C(=O)NNC(=O)c2cc3cc(F)ccc3oc2=O)cc1 (centres unmarked) [7e, 6-Fluoro-N′-(2-(4-isobutylphenyl)propanoyl)-2-oxo-2H-chromene-3-carbohydrazide] | 3.68 µM | 1.25 | 6.53 | – | – | – |
| CC(C)Cc1ccc(C(C)C(=O)NNC(=O)c2cc3cc([N+](=O)[O-])ccc3oc2=O)cc1 (centres unmarked) [7f, N′-(2-(4-Isobutylphenyl)propanoyl)-6-nitro-2-oxo-2H-chromene-3-carbohydrazide] | 6.25 µM | 0.74 | 6.01 | – | – | – |
| CC(C)Cc1ccc(C(C)C(=O)NNC(=O)c2cc3cc(Cl)cc(Cl)c3oc2=O)cc1 (centres unmarked) [7g, 6,8-Dichloro-N′-(2-(4-isobutylphenyl)propanoyl)-2-oxo-2H-chromene-3-carbohydrazide] | 0.783 µM | 5.89 | – | 20 µM | 25.49 | approximately 10 fold |
| CC(C)Cc1ccc(C(C)C(=O)NNC(=O)c2cc3cc(Br)cc(Br)c3oc2=O)cc1 (centres unmarked) [7h, 6,8-Dibromo-N′-(2-(4-isobutylphenyl)propanoyl)-2-oxo-2H-chromene-3-carbohydrazide] | 0.889 µM | 5.18 | – | – | – | – |
| CC(C)Cc1ccc(C(C)c2nnc(-c3cc4ccccc4oc3=O)o2)cc1 (centres unmarked) [8a, 3-(5-(1-(4-Isobutylphenyl)ethyl)-1,3,4-oxadiazol-2-yl)-2H-chromen-2-one] | 4.66 µM | 1.00 | – | – | – | – |
| CC(C)Cc1ccc(C(C)c2nnc(-c3cc4cc(F)ccc4oc3=O)o2)cc1 (centres unmarked) [8b, 6-Fluoro-3-(5-(1-(4-isobutylphenyl)ethyl)-1,3,4-oxadiazol-2-yl)-2H-chromen-2-one] | 122 µM | 0.04 | – | – | – | – |
| CC(C)Cc1ccc(C(C)c2nnc(-c3cc4cc(Cl)ccc4oc3=O)o2)cc1 (centres unmarked) [8c, 6-Chloro-3-(5-(1-(4-isobutylphenyl)ethyl)-1,3,4-oxadiazol-2-yl)-2H-chromen-2-one] | 82.2 µM | 0.06 | – | – | – | – |
| CC(C)Cc1ccc(C(C)c2nnc(-c3cc4cc(Cl)cc(Cl)c4oc3=O)o2)cc1 (centres unmarked) [8d, 6,8-Dichloro-3-(5-(1-(4-isobutylphenyl)ethyl)-1,3,4-oxadiazol-2-yl)-2H-chromen-2-one] | > 200 µM | – | – | – | – | – |
| CC(C)Cc1ccc(C(C)c2nnc(-c3cc4cc(Br)cc(Br)c4oc3=O)o2)cc1 (centres unmarked) [8e, 6,8-Dibromo-3-(5-(1-(4-isobutylphenyl)ethyl)-1,3,4-oxadiazol-2-yl)-2H-chromen-2-one] | > 200 µM | – | – | – | – | – |
| Cc1ccc2oc(=O)c(-c3nnc(C(C)c4ccc(CC(C)C)cc4)o3)cc2c1 (centres unmarked) [8f, 3-(5-(1-(4-Isobutylphenyl)ethyl)-1,3,4-oxadiazol-2-yl)-6-methyl-2H-chromen-2-one] | 42.3 µM | 0.11 | – | – | – | – |
| CC(C)Cc1ccc(C(C)C(=O)O)cc1 (centres unmarked) [ibuprofen, reference compound] | > 200 µM | – | – | – | – | – |
